Data reported in ChEMBL document CHEMBL1765023, “Acetyl analogs of combretastatin A-4: synthesis and biological studies” (Bioorg Med Chem, 2011).

Assays:
Format in all cases: functional
SNB-75 = assay: Growth inhibition of human SNB75 cells after 48 hrs by sulforhodamine B assay; details: SNB-75, 48 h
How it was run: (§1)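 Tested in the NCI 60 human cancer cell line panel. Cells were exposed continuously for 48 h and proliferation was read by sulforhodamine B staining. GI50 (concentration for 50% growth inhibition), TGI (total growth inhibition) and LC50 were taken from dose–response curves.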

LOX IMVI = assay: Growth inhibition of human LOXIMVI cells after 48 hrs by sulforhodamine B assay
How it was run: (§2)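 NCI 60 human cancer cell line screen run at the National Cancer Institute. Cells had 48 h continuous exposure, and proliferation was read by sulforhodamine B staining. GI50 (50% growth inhibition) was taken from dose–response curves.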

OVCAR-3 = assay: Growth inhibition of human OVCAR3 cells after 48 hrs by sulforhodamine B assay; details: OVCAR-3, 48 h; how it was run: as §2
L1210 = assay: Antitumor activity against mouse L1210 cells xenografted in DBA2 mouse assessed as reduction in tumor volume at 50 mg/kg, ip QD administered on alternate days for 17 days measured on day 23; details: route intraperitoneal
How it was run: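 Female DBA2 mice, 5–7 weeks old, four per group. L1210 cells, passaged through a mouse, were washed three times in PBS and resuspended at 4.0 × 10^6 cells/mL. 100 µL (200,000 cells) was given sc to the flank on day 0. Vehicle-only controls. Tumor length and width were measured by caliper, and volume was compared on day 23.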

K562 = assay: Growth inhibition of human K562 cells after 48 hrs by sulforhodamine B assay; details: K562, 48 h; how it was run: as §2
MOLT-4 = assay: Growth inhibition of human MOLT4 cells after 48 hrs by sulforhodamine B assay; details: MOLT-4, 48 h; how it was run: as §2
SR = assay: Growth inhibition of human SR cells after 48 hrs by sulforhodamine B assay; how it was run: as §1

SMILES: COc1ccc(/C=C(/C(C)=O)c2cc(OC)c(OC)c(OC)c2)cc1O
- GI50 (SNB-75): 257 nM
- TGI (SNB-75; read-out: pTGI): > 100000 nM
- GI50 (LOX IMVI): 417 nM
- TGI (LOX IMVI; read-out: pTGI): > 100000 nM
- GI50 (OVCAR-3): 95.5 nM
- TGI (OVCAR-3; read-out: pTGI (converted)): 355 nM
- inhibition in vivo at 50 mg/kg (L1210): 35%
- GI50 (K562): 40.7 nM
- TGI (K562; read-out: pTGI): > 100000 nM
- GI50 (MOLT-4): 316 nM
- TGI (MOLT-4; read-out: pTGI): > 100000 nM
- GI50 (SR): 26.3 nM
- TGI (SR; read-out: pTGI): > 100000 nM
